Source: PubChem BioAssay
TAAR1 agonist: agonists of human TAAR1; Q96RJ0; CHO RD-HGA16 TAAR1, Fluo-8 calcium fluorescence; vehicle wells 0%, saturating PEA agonist 100%; activation, % at 3 µM; 0.99% of 360,000 active; AID 624467;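 active means activation above the mean activation of all test compounds in the run plus 3 SD, cut at about 38% in these data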
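Test system: RD-HGA16 (CHO) cells co-expressing Gα16 and hTAAR1 | Doses: Single dose, 3 µM | Schedule: 17-24 h seeding, 75 min 37 °C dye, 30 min RT | Evaluation: % activation from peak over basal fluorescence ratio, DMSO-to-PEA scaled | Technique: Kinetic Fluo-8 calcium fluorescence | Benchmarks: Low control DMSO, high control PEA (EC100)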
OX1R antag-1: blocks the human orexin 1 receptor | inhibition, % at 5 µM | O43613 | AID 434989 | CHO/OX1R cells, Fluo-8 calcium fluorescence, orexin A | 0.43% of 330,000 active;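 active means inhibition above its plate's threshold, mean inhibition of all tested compounds on the plate plus 3 SD, cut at about 37% in these data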
Target sequence (O43613 whole entry, looked up): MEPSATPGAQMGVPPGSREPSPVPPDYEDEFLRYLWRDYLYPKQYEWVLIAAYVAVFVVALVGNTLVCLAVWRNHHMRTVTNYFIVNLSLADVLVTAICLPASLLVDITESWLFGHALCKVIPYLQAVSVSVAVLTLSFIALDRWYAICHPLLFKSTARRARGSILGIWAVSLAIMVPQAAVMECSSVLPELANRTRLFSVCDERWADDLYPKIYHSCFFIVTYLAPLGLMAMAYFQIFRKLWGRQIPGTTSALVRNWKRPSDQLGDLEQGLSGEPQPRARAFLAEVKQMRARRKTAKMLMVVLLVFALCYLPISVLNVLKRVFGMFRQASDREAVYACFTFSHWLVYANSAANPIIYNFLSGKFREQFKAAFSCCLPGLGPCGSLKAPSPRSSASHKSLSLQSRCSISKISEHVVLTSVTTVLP
CHO parental Ca: counter-screen for OX1R antagonists: effect in parental CHO cells | parental CHO-K1, ATP-induced calcium, Fluo-8 fluorescence | inhibition, % at 5.6 µM | 0.63% of 330,000 active | AID 463079;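 active means inhibition above that plate's mean sample inhibition plus 3 SD, cut at about 26% in these data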
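Assay system: parental CHO cells; Read-out basis: percent inhibition of ATP-evoked calcium rise, normalized to controls; Benchmarks: ATP and no-ATP DMSO wells; Compound dosing: single nominal dose of 5.6 µM per compound; Signal: Fluo-8 calcium dye fluorescence; Also added: ATP as calcium-mobilizing challenge; Repeats: singlicate.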
TAAR1 antag: human TAAR1 antagonism; CHO RD-HGA16 TAAR1, Fluo-8 calcium fluorescence, antagonist; inhibition, % at 3 µM; 1.5% of 360,000 active; AID 624466;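 active means inhibition above a per-plate cutoff, the mean inhibition of test compounds on that plate plus 3 SD, cut at about 49% in these data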
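Test system – hTAAR1-expressing CHO RD-HGA16 cells, Gα16-coupled · Reagent – β-PEA at EC80 concentration, post-compound challenge · Compound dosing – 3 µM, single point · Timing – 140 s kinetic read after compound, 140 s after agonist · Detection – Fluo-8 intracellular calcium dye fluorescence, real-time kinetic reads · Control set – DMSO and EC80 PEA controls · Repeats – n of 1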
OX1R antag-2: OX1R (human) antagonism | inhibition, % at 6.6 µM | 1.8% of 330,000 active | AID 485270 | OX1R-expressing cells, FRET antagonist read-out | O43613; in the data active means inhibition mostly above about 38%, no sharp cut-off; inactive means mostly below about 40%
GPR7 antag: blocks human GPR7 receptor signaling. 1.1% of 290,000 active. GPR7-expressing cells, fluorescence antagonist assay. P48145. inhibition, % at 4.4 µM; in the data active means inhibition above about 16%, passing the limit was not always enough;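 further: cells stimulated with the agonist NPW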
Hits are given with their value; i = inactive; nt = no result shown. The list is not random: actives were taken first. Their share in the collection is about 4.6%.

SMILES	TAAR1 agonist	OX1R antag-1	CHO parental Ca	TAAR1 antag	OX1R antag-2	GPR7 antag
COC(=O)[C@]12CCCCC=C1N(Cc1ccc3c(c1)OCO3)C(=O)[C@H](CC(=O)NCC1CCCCC1)C2	i	nt	nt	50	nt	nt
CCCCCC[n+]1ccccc1/C=C/c1ccc(N(C)C)cc1	i	nt	nt	70	nt	nt
COC(=O)c1cc2c(c3c4cc(OC)ccc4n(S(=O)(=O)c4ccc(OC)cc4)c13)C(=O)N(Cc1ccccc1)C2	i	nt	nt	i	nt	nt
COC(=O)[C@]12C[C@H](CC(=O)N3CCOCC3)C(=O)N(CCC3=CCCCC3)C1=C[C@H](C(C)(C)C)O[C@@H]2C	i	nt	nt	i	nt	nt
CN(C)c1c([N+](=O)[O-])cc2[nH]c(=O)[nH]c2c1[N+](=O)[O-]	i	i	i	i	42	i
O=S1(=O)N[C@H](Cc2ccccc2)COc2cc(F)ccc21	i	nt	nt	i	nt	nt
Cc1cc(CSc2ccccc2C(=O)O)on1	i	i	i	i	i	i
COc1ccc(NC(=O)Cn2c3ccccc3c3nc4n(c(=O)c32)CCS4)cc1	i	i	i	i	74	i
CC(=O)Nc1ccc(N(C)C)cc1[N+](=O)[O-]	i	i	i	i	i	i
COc1cc2c(cc1NC(=O)CCCN1C(=O)CCC1=O)oc1ccccc12	i	i	i	i	i	i
O=C(CCCCCN1C(=O)c2cccc3cccc(c23)C1=O)NCCCO	i	i	i	i	52	i
O=C(CSc1nc2ccccc2[nH]1)NC1CCCc2ccccc21 (stereo unspecified)	i	i	i	i	i	i
COc1ccc(C(=O)c2ccc([N+](=O)[O-])cc2)cc1S(=O)(=O)N1CCC(C(=O)O)CC1	i	i	i	i	53	i
O=C(Nc1ccccc1F)C1CCCN(S(=O)(=O)c2cccc3cccnc23)C1 (stereo unspecified)	i	i	i	i	35	i
Cc1ccc(C(=O)NC(=S)NNC(=O)c2ccccc2[N+](=O)[O-])cc1	38	i	i	i	i	i
CC(=O)N1CCN(c2ccccc2NC(=O)COc2ccc(Cl)cc2Cl)CC1	i	i	i	i	i	18.5
Cc1cc(=O)cc(C)n1-c1ccc(F)cc1F	i	i	i	i	i	i
COc1ccc([N+](=O)[O-])c(S(=O)(=O)c2ccccc2)n1	i	i	i	i	i	20
Cc1ccc(/C=C2\SC(=S)N(CCC(=O)NNS(=O)(=O)c3ccc(C)cc3)C2=O)cc1	i	i	i	i	i	21
CSCCC(c1nc2ccccc2[nH]1)n1c(/C=C/c2ccc(Cl)cc2)nc2ccccc21 (stereo unspecified)	i	nt	nt	i	nt	nt
CCCN1C(=O)c2cccc3c(N4CCCCC4)ccc(c23)C1=O	i	i	i	i	i	i
COc1ccc(-c2noc(CCCC(=O)NCCc3ccccc3)n2)cc1OC	58.3	i	i	i	i	i
Cc1ccc2nc(-c3ccccc3)c(Cc3ccsc3)n2c1	i	nt	nt	i	nt	nt
N=c1c2c(ncn1Cc1ccco1)Oc1ccc3ccccc3c1C2c1ccccc1 (stereo unspecified)	i	i	i	i	i	i
O=C(O)c1ccc(C(=O)c2ccc3c(c2)C(=O)N(CCO)C3=O)cc1	i	i	i	i	74	i
SMILES	TAAR1 agonist	OX1R antag-1	CHO parental Ca	TAAR1 antag	OX1R antag-2	GPR7 antag
C[C@@H]1ON(C)[C@H]2C[C@H]3c4[nH]c5c(-c6ccccc6)cccc5c4CCN3C[C@@H]12	i	nt	nt	i	nt	nt
O=C(Nc1ccccc1C(=O)OCC(=O)c1c[nH]c2ccccc12)c1ccco1	i	i	i	i	49.6	i
COc1ccc([C@H]2N[C@]3(CCCN(Cc4ccc(Br)cc4)C3=O)[C@H]3C(=O)N(C)C(=O)[C@@H]23)cc1	i	nt	nt	i	nt	nt
COc1cc(C(=O)Nc2scc(-c3ccc(Br)cc3)c2C(=O)O)cc(OC)c1OC	i	i	i	i	54.2	i
COC(=O)c1cc2c(c3c4cc(OC)ccc4n(S(=O)(=O)c4ccc(OC)cc4)c13)C(=O)N(Cc1ccc(N(C)C)cc1)C2	i	nt	nt	i	nt	nt
CCN(CC)C(=O)c1ccc(COc2ccc(Cl)c(C)c2)o1	i	i	44	i	i	i
Cc1ccc(CNC(=O)CN(C)S(=O)(=O)c2cccc3nsnc23)cc1	i	i	i	i	71	i
COc1cc(/C=C2\C(=O)N(CCC#N)N=C2C)ccc1OCC(=O)Nc1ccccc1	i	i	i	54	i	i
O=C(O)CCCC(=O)N1CC(=O)Nc2ccccc21	i	i	i	i	i	i
CCOc1ccc2oc(C(=O)Nc3ccc(N4CCOCC4)cc3)c(C)c2c1	i	i	i	50	i	i
O=C(Nc1cccc(S(=O)(=O)Nc2ccccc2F)c1)c1ccc2ccccc2n1	i	i	i	i	82	i
Cc1ccc(C(=O)N2c3ccccc3N=C(c3ccccc3)C2C(=O)NC(C)C)cc1 (stereo unspecified)	i	nt	nt	i	nt	nt
COc1ccc(/C=C(\C#N)c2n[nH]c(Cn3cncn3)n2)cc1	i	i	i	i	i	20
Cc1ccc(S(=O)(=O)N2CCCCC2)cc1NC(=O)COC(=O)c1ccc(O)cc1	i	i	i	i	i	i
N#Cc1cccc(C(=O)C(=O)N2CCCN(Cc3ccc(F)cc3)CC2)c1	i	nt	nt	i	nt	nt
Cc1ccccc1NC(=O)CSc1nnc2ccc(-c3ccccn3)nn12	i	i	i	i	54.9	nt
Cc1ccc(CNc2ncnc3ccc(-c4ccoc4C)cc23)o1	i	nt	nt	i	nt	nt
CCNc1nc(OCCNS(=O)(=O)c2cc(C)ccc2C)nc(N(C)C)n1	i	i	i	i	i	i
COC(=O)[C@@]12C[C@@H](CC(=O)NCc3cccc4ccccc34)C(=O)N(Cc3ccc4c(c3)OCO4)C1=CCC(C)(C)C2	i	nt	nt	i	nt	nt
COc1ccc(NC(=O)Nc2nnc(-c3ccncc3)s2)cc1	i	i	i	49	i	i
CCN(CC)CCn1c(=S)[nH]c2cc(C(=O)NCCc3ccc(OC)c(OC)c3)ccc2c1=O	i	nt	nt	i	nt	nt
O=C(N[C@H](C(=O)N1CCC[C@H]1C(=O)NCc1ccccc1)C1CCCCC1)c1ccccc1	i	nt	nt	i	nt	nt
COCCn1c(SCC(=O)Nc2ccc(F)cc2)nc2c(c1=O)SCC2	i	nt	nt	i	nt	nt
O=C(CSc1nnc2ccc(-c3cccnc3)nn12)Nc1ccccc1	i	i	i	i	i	nt
Cc1ccc([C@@H]2CC=C(C(=O)O)[C@H](c3ccc(F)cc3)N2S(=O)(=O)c2ccc(C)cc2)cc1	i	i	i	i	70	nt
Cc1cccc(OCCn2nc(C(=O)O)c3ccccc3c2=O)c1	i	i	i	i	i	i
O=C(Nc1nc2ccccc2s1)c1ccccc1	i	i	i	i	i	i
CC(NC(=O)c1ccccc1NC(=O)CN1CCN(c2ccccc2O)CC1)c1ccccc1 (stereo unspecified)	i	i	i	i	i	nt
